Apaf-1 act – activators of human Apaf-1 apoptosome, primary screen, biochemical, DEVD-Rh110 fluorescence, uHTS; Apaf-1 apoptosome caspase-3 activation; stronger effect = lower value; activity change, negative = activation, % at 20 µM; hit rate 0.31% among 330,000; Apoptotic protease-activating factor 1 (Homo sapiens), O14727;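 active = activity change at or below -40% at 20 µM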
Target sequence (O14727 whole entry, looked up): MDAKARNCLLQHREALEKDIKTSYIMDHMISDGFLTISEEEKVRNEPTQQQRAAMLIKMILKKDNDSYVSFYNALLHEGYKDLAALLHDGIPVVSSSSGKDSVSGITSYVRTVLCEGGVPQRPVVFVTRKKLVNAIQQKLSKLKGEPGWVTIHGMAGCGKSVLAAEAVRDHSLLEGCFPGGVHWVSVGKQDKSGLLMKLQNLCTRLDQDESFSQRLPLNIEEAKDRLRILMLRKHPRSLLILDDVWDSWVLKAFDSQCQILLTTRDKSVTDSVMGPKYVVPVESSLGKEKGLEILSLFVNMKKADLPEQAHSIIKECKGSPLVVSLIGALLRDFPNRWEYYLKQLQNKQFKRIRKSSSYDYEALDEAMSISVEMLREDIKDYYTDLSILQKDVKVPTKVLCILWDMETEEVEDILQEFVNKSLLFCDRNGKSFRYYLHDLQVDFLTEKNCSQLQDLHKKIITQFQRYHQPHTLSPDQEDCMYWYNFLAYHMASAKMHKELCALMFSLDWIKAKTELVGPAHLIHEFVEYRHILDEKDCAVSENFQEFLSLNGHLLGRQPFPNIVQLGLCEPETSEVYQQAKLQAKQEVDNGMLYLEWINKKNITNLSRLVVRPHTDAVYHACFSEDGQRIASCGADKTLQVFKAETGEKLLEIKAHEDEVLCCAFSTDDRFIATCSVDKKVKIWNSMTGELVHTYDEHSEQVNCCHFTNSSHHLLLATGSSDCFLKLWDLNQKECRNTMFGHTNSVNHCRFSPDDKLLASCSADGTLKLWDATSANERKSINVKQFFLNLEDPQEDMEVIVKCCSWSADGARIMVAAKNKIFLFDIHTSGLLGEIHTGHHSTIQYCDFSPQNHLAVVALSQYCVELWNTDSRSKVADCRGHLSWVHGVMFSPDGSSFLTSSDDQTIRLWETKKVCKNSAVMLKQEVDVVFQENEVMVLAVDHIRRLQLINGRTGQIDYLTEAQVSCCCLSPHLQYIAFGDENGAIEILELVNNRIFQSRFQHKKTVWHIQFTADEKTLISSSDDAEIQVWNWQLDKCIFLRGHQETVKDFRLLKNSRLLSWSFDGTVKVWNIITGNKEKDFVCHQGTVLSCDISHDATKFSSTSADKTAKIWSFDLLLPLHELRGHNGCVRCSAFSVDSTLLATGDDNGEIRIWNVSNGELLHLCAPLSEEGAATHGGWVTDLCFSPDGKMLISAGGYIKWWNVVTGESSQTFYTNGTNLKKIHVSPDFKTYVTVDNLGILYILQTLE
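Schedule: 30 min preincubation, 50 min reaction, room temperature / System: biochemical Apaf-1 apoptosome reconstitution / Medium: 20 mM HEPES pH 7.5 with CHAPS, BSA / Evaluation: Caspase-3 cleavage activity downstream of Apaf-1 activation / Detection: Caspase-3-released Rh110 fluorescence, 540 nm emission, 480 nm excitation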
Rh110 interf act – Rh110 fluorescence interference by putative Apaf-1 activators, confirmation, artefact control for Apaf-1 activator project, biochemical, 20 µM | fluorescence interference (activity change), % at 20 µM, hits read low | AID 504616, 2011 | 980 tested, under 10 active | shares compounds with Apaf-1 act | quenched caspase reaction, Ex480/Em540;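 active = mean activity change at or below -40% when tested at 20 µM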
Apaf-1 act conf2 – Apaf-1 activators, single-dose retest, confirmation, biochemical, fluorescence, DEVD-Rh110, 20 µM | hit rate 5% among 980 | AID 504617, 2011 | activity change, negative = activation, % at 20 µM | reconstituted apoptosome caspase-3 activity; stronger effect = lower value | shares compounds with Apaf-1 act;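 active = mean activity change at or below -40%, meaning activation of 40% or more, at 20 µM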
Apaf1 act interf – fluorescence interference of Apaf-1 activator hits, dose response, artefact control for Apaf-1 activator project. shares compounds with Apaf-1 act. 55 tested, under 10 active. EC50, µM. fluorescence interference counterscreen, Apaf-1 activator assay. AID 588592, 2011; call rule not given here
Active calls of the source: *; nt = not tested or not shown. Not all results are given here.

SMILES	Apaf-1 act	Rh110 interf act	Apaf-1 act conf2	others
Cc1ccc(-c2noc(CCC(=O)N3CCN(c4cccc(C(F)(F)F)c4)CC3)n2)cc1	42.1	nt	nt
CCOC(=O)c1c(-c2ccc(OC)cc2)oc2cc(Br)c(O)cc12	-61.7*	-1.3	-28.1
Cc1ccc(SCc2cc(-c3ccc(Cl)cc3)no2)cc1	78.3	nt	nt
O=C(Nc1ccc2c(c1)OCO2)C1CCCCN1S(=O)(=O)c1ccccc1 (stereo not given)	-95.0*	16.1	17.5
c1cc(SC2CCCCC2)cc(-c2nc3cnccn3c2NC2CCCCC2)c1	41.3	nt	nt
COc1cc2c(cc1NC(=O)C(C)N1CCN(S(=O)(=O)c3ccc(C)c(C)c3)CC1)oc1ccccc12 (stereo not given)	-578.4*	13.6	12.8
CC(CNc1ccccc1O)C(=O)O (stereo not given)	-165.1*	4.3	-81.3*	Apaf1 act interf=>100
CC(=O)Nc1ccc(C(=O)COC(=O)c2nc3nc(C)cc(C)n3n2)cc1	41.2	nt	nt
COc1cc(C)c(NC(=O)COc2ccc3c(c2)CCC3)cc1OC	-283.9*	15.0	13.5
CC(=O)c1ccc(NC(=O)c2ccc3nc(-c4ccco4)c(-c4ccco4)nc3c2)cc1	51.9	nt	nt
CCC(COC(=O)c1ccccc1)Oc1cc(NCc2ccccc2)c2ncn(C(C)C)c2c1 (stereo not given)	69.0	nt	nt
O=C(CCn1c2c(c3ccccc31)CCCC2)NNC(=O)c1ccc(Cl)c([N+](=O)[O-])c1	88.6	nt	nt
Cc1ccc(S(=O)(=O)C(C#N)c2nc3ccccc3nc2N2CCCC2)cc1 (stereo not given)	77.2	nt	nt
C=C(C)C(=O)Nc1cccc(C2=NOC3(C2)C[C@H](C(N)=O)N(C(=O)c2ccccc2)C3)c1 (stereo not given in full)	-64.2*	-6.5	-58.6*	Apaf1 act interf=>100
CCCCCc1cc(=O)oc2c(C(CCN3CCCC(C)C3)c3ccc(N(C)C)cc3)c(OC)cc(OC)c12 (stereo not given)	68.0	nt	nt
Cc1cccc(OCCCC(=O)NNC(=O)CCN2CCN(c3ccccc3)CC2)c1	-629.8*	-2.5	12.0
CCN(CC)c1ccc(C=Nc2ccc(N(C)C)cc2)c(O)c1	44.5	nt	nt
Cc1ccccc1C(=O)N1CCC(n2nccc2NC(=O)CCOc2ccccc2)CC1	-186.8*	-0.1	3.3
Cc1[nH]n(-c2ccccc2)c(=O)c1C(C[N+](=O)[O-])c1ccccc1Cl (stereo not given)	79.1	nt	nt
Cc1cc(C)cc(NC2=C(N)C(=O)c3ccccc3C2=O)c1	73.7	nt	nt
CCOC(=O)c1ccc(NC(=S)NC(=O)c2nn(CC)cc2Br)cc1	-51.0*	-0.2	11.0
COc1ccc2c(c1)Cc1sc(NC(=O)c3ccco3)nc1-2	85.4	nt	nt
Cc1ccc(C)c(NC(=S)Nc2cccc3cnccc23)c1	95.7	nt	nt
C=CC(=O)Nc1ccc(N(C)c2ccnc(Nc3ccc(N4CCN(C)CC4)cc3)n2)cc1	61.6	nt	nt
O=c1[nH]c(C(F)(F)F)nc2ccccc12	-111.9*	0.1	12.5
SMILES	Apaf-1 act	Rh110 interf act	Apaf-1 act conf2	others
S=C(Nc1ccc(Cl)cc1)Nc1cccc2cnccc12	82.7	nt	nt
CC(OC(=O)c1nn(C)c(=O)c2ccccc12)C(=O)NC1CCCCC1C (stereo not given)	-49.7*	-2.6	9.7
COc1ccc(CC(=O)N(C)CC(=O)Nc2ccccc2C(F)(F)F)cc1S(=O)(=O)N1CCOCC1	46.4	nt	nt
CCN1C(=NCCc2ccccn2)N[C@@H](c2cccc(C(F)(F)F)c2)C(C(=O)OC)=C1C	-114.4*	12.7	9.1
NC1(C#Cc2ccc3oc(=O)c(-n4cc(-c5ccsc5)nn4)cc3c2)CCCCC1	47.7	nt	nt
C#CCOCCOCCOCCNc1nc(N2CCN(C(=O)CCCCCCCCCCNC(=O)[C@H](CCCCN)n3cc(CCO)nn3)CC2)nc(N2CCN(C(=O)CCCCCCCCCCNC(=O)[C@@H]([C@H](C)O)n3cc(C)nn3)CC2)n1	59.2	nt	nt
COc1ccc(C2=Nn3c(nnc3-c3ccccc3F)SC2)cc1OC1CCCC1	47.3	nt	nt
Cc1ccc(C)c(S(=O)(=O)/N=C2\C=C(NS(=O)(=O)c3ccccc3)C(=O)c3ccccc32)c1	78.4	nt	nt	Apaf1 act interf=>100
CCN(CC)CCOC(=O)c1ccc(N/C=C(/C#N)c2nc(-c3ccc4c(c3)OCO4)cs2)cc1	60.5	nt	nt
C1CCC(C(CC2CCCCN2)C2CCCCC2)CC1 (stereo not given)	59.9	nt	nt
COc1ccc2[nH]c3c(c2c1)CCN1C(=O)C(CC(=O)NCCC2=CCCCC2)C[C@H](C(=O)N2CCOCC2)[C@@]31CCC1CCCC1 (stereo not given in full)	43.7	nt	nt
CCN1CCc2c(sc(NC(=O)c3cc4ccccc4cc3OC)c2C(N)=O)C1	65.4	nt	nt
Nc1ccc2c(c1)C(=O)C(=O)c1ccccc1-2	97.5	nt	nt
CCOC(=O)c1c2c(n(C)c1COC)C(=O)C(=O)c1ccc(Br)cc1-2	96.8	nt	nt
COC(=O)c1ccc(NC(=O)c2ccc(NC(=O)c3ccco3)cc2)cc1	43.8	nt	nt
CC(=O)c1c(C)[nH]c(C(=O)CSc2ccc(F)cc2)c1C	-212.7*	4.7	5.4
COc1ccc(NS(=O)(=O)c2ccc(C)c(NC(=O)CN3C(=O)NC4(CCCC4)C3=O)c2)cc1	82.2	nt	nt
OCc1cn(-c2ccc(Cl)cc2)nn1	-56.5*	7.9	12.2
O=C1C(SCCO)=C(SCCO)C(=O)c2ccccc21	96.9	nt	nt
COc1cc(/C=C2\C(=O)N(CCC#N)N=C2C)ccc1OCC(=O)Nc1ccccc1	93.5	nt	nt
O=[N+]([O-])c1ccc(N/N=C/c2ccc(O)c(O)c2O)c(S(=O)(=O)N2CCOCC2)c1	62.7	nt	nt
O=C(Nc1ccccn1)c1ccc2ccccc2c1O	45.2	nt	nt
Cc1cc(C)n(CC(C)C(=O)O)n1 (stereo not given)	-165.2*	0.1	-103.9*	Apaf1 act interf=>100
CCN(CC)CCN(C(=O)c1ccc(C(=O)c2ccccc2)cc1)c1nc2ccc(OC)cc2s1	44.5	nt	nt
COC(=O)c1cccc(-c2ccc(C(c3c(C)[nH][nH]c3=O)c3c(C)[nH][nH]c3=O)o2)c1	80.6	nt	nt
OC(COc1c(Cl)cc(Cl)cc1Cl)CN1CCCCC1 (stereo not given)	-88.1*	-0.2	14.9
